Assay results as given in ChEMBL document CHEMBL4813946, “Discovery of novel 4-azaaryl-N-phenylpyrimidin-2-amine derivatives as potent and selective FLT3 inhibitors for acute myeloid leukaemia with FLT3 mutations” (Eur J Med Chem, 2021).

How the values were obtained:
CDK7/Cyclin H/MNAT1 = CDK7/Cyclin H/MNAT1 (Homo sapiens, UniProt P50613); test: Inhibition of CDK7/cyclin H/MAT1 (unknown origin) using HYSPTSPSYSPTSPSYSPTSPSKKKK-O substrate incubated for 120 mins measured after 40 mins incubation under dark by ADP-glo based luminescence assay; type: protein-complex assay
Method in brief: (§1)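 In-house ADP-Glo assay with 2 mM DMSO stocks. Kinases were CDK1/cyclin B at 1 nM, CDK2/cyclin E1 at 10 nM and CDK7/cyclin H/MAT1 at 40 nM. Substrate was histone 1 for CDK1 and CDK2, and a RNA pol II CTD peptide for CDK7. Compound at 8–10 concentrations, 1:3 serial, final DMSO 0.5%. Reactions ran 60–120 min at room temperature, then ADP-Glo reagent 40 min in the dark, then detection reagent 40 min, read by luminescence. Ki was derived from IC50 by Cheng-Prusoff.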

[1] = biological target: Receptor-type tyrosine-protein kinase FLT3 (Homo sapiens, UniProt P36888, ITD); test: Inhibition of FLT3 ITD mutant (unknown origin) using Glu/Tyr peptide substrate incubated for 80 mins measured after 40 mins incubation under dark by ADP-glo based luminescence assay
[2] = biological target: Cyclin-dependent kinase 1/cyclin B1 (Homo sapiens, UniProt P06493); test: Inhibition of CDK1/cyclin B (unknown origin) using histone 1 protein substrate incubated for 120 mins measured after 40 mins incubation under dark by ADP-glo based luminescence assay; type: protein-complex assay; method in brief: as §1
MV4-11 [3] = test: Antiproliferative activity against human MV4-11 cells incubated for 72 hrs by resazurin assay; type: functional
Method in brief: (§2)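 Cells seeded and pre-incubated 24 h at 37 °C, 5% CO2, then given a five-fold dilution series of compound (from 10 mM DMSO stock) in medium, in triplicate. Resazurin added after 72 h exposure, 4 h in dark at 37 °C. Fluorescence read at 570/585 nm, normalised to DMSO vehicle. GI50 by non-linear regression; mean ± SD of at least two replicates.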

[4] = biological target: Cyclin-dependent kinase 2/cyclin E1 (Homo sapiens, UniProt P24941); test: Inhibition of CDK2/cyclin E (unknown origin) using histone 1 protein substrate incubated for 120 mins measured after 40 mins incubation under dark by ADP-glo based luminescence assay; type: protein-complex assay; method in brief: as §1
[5] = biological target: T1, Receptor-type tyrosine-protein kinase FLT3 (Homo sapiens, UniProt P36888); test: Inhibition of wild type FLT3 (unknown origin) using Glu/Tyr peptide substrate incubated for 120 mins measured after 40 mins incubation under dark by ADP-glo based luminescence assay
T1 sequence (P36888 whole entry): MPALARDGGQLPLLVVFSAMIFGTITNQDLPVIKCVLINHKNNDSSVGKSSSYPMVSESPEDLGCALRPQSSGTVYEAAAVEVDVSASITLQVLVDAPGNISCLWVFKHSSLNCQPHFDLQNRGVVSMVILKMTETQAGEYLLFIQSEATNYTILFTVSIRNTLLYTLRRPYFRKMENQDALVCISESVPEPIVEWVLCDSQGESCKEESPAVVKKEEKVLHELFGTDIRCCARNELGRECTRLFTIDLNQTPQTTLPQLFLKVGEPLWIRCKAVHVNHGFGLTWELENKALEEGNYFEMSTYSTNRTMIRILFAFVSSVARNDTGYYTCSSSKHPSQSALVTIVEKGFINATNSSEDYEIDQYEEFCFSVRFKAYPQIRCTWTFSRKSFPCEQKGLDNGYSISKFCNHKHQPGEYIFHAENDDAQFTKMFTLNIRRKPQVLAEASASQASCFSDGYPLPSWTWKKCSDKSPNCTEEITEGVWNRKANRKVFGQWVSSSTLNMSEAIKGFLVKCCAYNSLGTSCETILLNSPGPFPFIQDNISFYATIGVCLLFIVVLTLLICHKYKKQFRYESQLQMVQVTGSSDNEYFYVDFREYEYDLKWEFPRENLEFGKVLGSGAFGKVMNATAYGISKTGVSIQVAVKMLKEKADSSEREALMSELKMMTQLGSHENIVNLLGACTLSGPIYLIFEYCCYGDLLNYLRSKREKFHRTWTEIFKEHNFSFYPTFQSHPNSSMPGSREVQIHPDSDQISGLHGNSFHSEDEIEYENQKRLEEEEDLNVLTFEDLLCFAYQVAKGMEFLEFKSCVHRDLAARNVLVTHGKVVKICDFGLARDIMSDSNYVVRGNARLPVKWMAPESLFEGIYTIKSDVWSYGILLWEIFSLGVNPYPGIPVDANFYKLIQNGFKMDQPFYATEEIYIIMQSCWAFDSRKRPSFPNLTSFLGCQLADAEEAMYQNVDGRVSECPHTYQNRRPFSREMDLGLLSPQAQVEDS
Method in brief: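 In-house ADP-Glo assay with poly(Glu,Tyr) 4:1 substrate in 40 mM Tris pH 7.5, 20 mM MgCl2, 50 µM DTT, 0.1 mg/mL BSA. Kinase at 20 nM. ADP-Glo reagent 40 min in the dark, detection reagent 30–40 min, then luminescence. Ki was derived from IC50 by Cheng-Prusoff.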

Jurkat = test: Antiproliferative activity against human Jurkat cells harboring FLT3 knockout gene assessed as reduction in cell viability after 72 hrs by resazurin assay; type: functional; method in brief: as §2
[6] = Inhibition of FLT3 Y591-V592insVDFREYEYD mutant (unknown origin) incubated for 120 mins by ADP-glo based luminescence assay; design: species or system Homo sapiens
[7] = Antiproliferative activity against human MOLM-13 cells harboring FLT3-ITD mutant assessed as reduction in cell viability after 72 hrs by resazurin assay; type: functional; conditions: MOLM-13, 72 h; method in brief: as §2
MV4-11 [8] = test: Antiproliferative activity against human MV4-11 cells harboring FLT3-ITD mutant assessed as reduction in cell viability after 72 hrs by resazurin assay; type: functional; method in brief: as §2
[9] = biological target: Receptor-type tyrosine-protein kinase FLT3 (Homo sapiens, UniProt P36888, R595-E596INSEY); test: Inhibition of FLT3 R595_E596insEY mutant (unknown origin) incubated for 120 mins by ADP-glo based luminescence assay
[10] = Inhibition of FLT3 ITD-W51 mutant (unknown origin) incubated for 120 mins by ADP-glo based luminescence assay; design: species or system Homo sapiens
K562 = test: Antiproliferative activity against human K562 cells harboring FLT3 knockout gene assessed as reduction in cell viability after 72 hrs by resazurin assay; type: functional; method in brief: as §2
U-937 = test: Antiproliferative activity against human U-937 cells harboring wild type/low FLT3 assessed as reduction in cell viability after 72 hrs by resazurin assay; type: functional; method in brief: as §2
[11] = biological target: Receptor-type tyrosine-protein kinase FLT3 (Homo sapiens, UniProt P36888, D835Y); test: Inhibition of FLT3 D835Y mutant (unknown origin) incubated for 120 mins by ADP-glo based luminescence assay
[12] = biological target: Receptor-type tyrosine-protein kinase FLT3 (Homo sapiens, UniProt P36888, F594-R595INSR); test: Inhibition of FLT3 F594_R595insR mutant (unknown origin) incubated for 120 mins by ADP-glo based luminescence assay
NB-4 = test: Antiproliferative activity against human NB-4 cells harboring wild type FLT3 assessed as reduction in cell viability after 72 hrs by resazurin assay; type: functional; method in brief: as §2
THP-1 = test: Antiproliferative activity against human THP-1 cells harboring wild type FLT3 assessed as reduction in cell viability after 72 hrs by resazurin assay; type: functional; method in brief: as §2
[13] = Inhibition of FLT3 ITD-NPOS mutant (unknown origin) incubated for 120 mins by ADP-glo based luminescence assay; design: species or system Homo sapiens

CDK7/Cyclin H/MNAT1, sequence (P51946 whole entry): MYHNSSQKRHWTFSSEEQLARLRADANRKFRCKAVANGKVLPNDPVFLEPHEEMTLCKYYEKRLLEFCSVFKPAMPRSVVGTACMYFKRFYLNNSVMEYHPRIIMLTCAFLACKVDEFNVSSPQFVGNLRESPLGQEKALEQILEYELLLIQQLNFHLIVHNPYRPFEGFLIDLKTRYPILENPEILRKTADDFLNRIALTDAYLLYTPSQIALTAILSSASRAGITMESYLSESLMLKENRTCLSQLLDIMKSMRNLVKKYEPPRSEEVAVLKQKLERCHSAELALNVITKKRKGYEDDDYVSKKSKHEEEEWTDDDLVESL
CDK7/Cyclin H/MNAT1, sequence (P50613 whole entry): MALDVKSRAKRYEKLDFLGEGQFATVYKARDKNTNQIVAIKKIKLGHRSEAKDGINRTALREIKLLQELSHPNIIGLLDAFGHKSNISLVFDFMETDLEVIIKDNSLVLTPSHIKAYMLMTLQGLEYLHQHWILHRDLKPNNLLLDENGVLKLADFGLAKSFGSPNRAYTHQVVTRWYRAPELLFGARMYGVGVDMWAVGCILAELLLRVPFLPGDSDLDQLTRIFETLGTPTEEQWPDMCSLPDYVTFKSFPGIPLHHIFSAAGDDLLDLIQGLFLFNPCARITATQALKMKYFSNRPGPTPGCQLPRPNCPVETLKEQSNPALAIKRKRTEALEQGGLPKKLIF
CDK7/Cyclin H/MNAT1, sequence (P51948 whole entry, further chain): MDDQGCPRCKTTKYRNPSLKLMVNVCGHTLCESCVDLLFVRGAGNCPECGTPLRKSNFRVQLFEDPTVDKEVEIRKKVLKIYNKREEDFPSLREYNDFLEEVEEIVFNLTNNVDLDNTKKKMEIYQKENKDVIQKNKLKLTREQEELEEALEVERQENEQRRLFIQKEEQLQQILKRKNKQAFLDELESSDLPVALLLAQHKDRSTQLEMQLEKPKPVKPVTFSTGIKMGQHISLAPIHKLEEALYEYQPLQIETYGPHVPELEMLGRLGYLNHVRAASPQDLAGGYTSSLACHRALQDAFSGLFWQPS
Cyclin-dependent kinase 1/cyclin B1, sequence (P06493 whole entry): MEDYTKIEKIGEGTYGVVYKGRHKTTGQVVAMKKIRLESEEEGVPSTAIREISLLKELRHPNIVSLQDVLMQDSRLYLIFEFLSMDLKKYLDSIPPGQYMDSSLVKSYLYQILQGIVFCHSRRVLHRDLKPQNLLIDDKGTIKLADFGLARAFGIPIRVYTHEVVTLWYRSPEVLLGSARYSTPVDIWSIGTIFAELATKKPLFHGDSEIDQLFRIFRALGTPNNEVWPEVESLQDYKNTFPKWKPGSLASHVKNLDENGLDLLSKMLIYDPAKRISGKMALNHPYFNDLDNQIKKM
Cyclin-dependent kinase 1/cyclin B1, sequence (P14635 whole entry, further chain): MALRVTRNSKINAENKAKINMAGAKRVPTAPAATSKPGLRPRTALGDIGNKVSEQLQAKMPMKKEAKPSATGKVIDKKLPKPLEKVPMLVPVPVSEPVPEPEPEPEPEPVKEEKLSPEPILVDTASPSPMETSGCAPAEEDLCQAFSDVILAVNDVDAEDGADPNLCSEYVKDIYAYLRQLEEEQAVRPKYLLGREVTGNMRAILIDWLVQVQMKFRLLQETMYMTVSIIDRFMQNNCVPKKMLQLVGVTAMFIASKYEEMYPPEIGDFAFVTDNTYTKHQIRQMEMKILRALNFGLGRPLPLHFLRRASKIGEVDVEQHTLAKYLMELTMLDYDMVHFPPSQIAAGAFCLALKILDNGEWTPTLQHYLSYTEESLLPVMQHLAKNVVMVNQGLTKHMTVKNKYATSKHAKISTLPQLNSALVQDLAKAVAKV

| SMILES | Ki (CDK7/Cyclin H/MNAT1) | Ki [1] | Ki [2] | GI50 (MV4-11 [3]) | Ki [4] | Ki [5] | other results |
| --- | --- | --- | --- | --- | --- | --- | --- |
| CN1CCN(c2cccc(Nc3nccc(-c4cn(C)c5ncccc45)n3)c2)CC1 | > 5000 nM | 13 nM | > 5000 nM | 24 nM | 970 nM | 40 nM | – |
| CC(=O)N1CCN(c2ccc(Nc3nccc(-c4c[nH]c5ccccc45)n3)cc2)CC1 | > 5000 nM | 11 nM | > 5000 nM | 33 nM | > 5000 nM | 22 nM | – |
| CC(=O)N1CCN(c2ccc(Nc3ncc(C#N)c(-c4c[nH]c5ccccc45)n3)cc2)CC1 | 426 nM | 0.4 nM | 4050 nM | 4 nM | > 5000 nM | 4 nM | – |
| CC(=O)N1CCN(c2ccc(Nc3nccc(-c4n[nH]c5ccccc45)n3)cc2)CC1 | > 5000 nM | 207 nM | > 5000 nM | 346 nM | > 5000 nM | > 5000 nM | – |
| CC(=O)N1CCN(c2ccc(Nc3ncc(C#N)c(-c4c(C)[nH]c5ccccc45)n3)cc2)CC1 | 536 nM | 2 nM | > 5000 nM | 390 nM | 2170 nM | 119 nM | – |
| CN1CCN(c2cccc(Nc3nccc(-c4c[nH]c5ncccc45)n3)c2)CC1 | 142 nM | 2 nM | 531 nM | 5 nM | 84 nM | 4 nM | – |
| CC(=O)N1CCCN(c2cccc(Nc3nccc(-c4cnc5n(C)cccc4-5)n3)c2)CC1 | > 5000 nM | 0.7 nM | 1760 nM | 24 nM | > 5000 nM | 1 nM | – |
| CC(=O)N1CCN(c2ccc(Nc3nccc(-c4cn(S(=O)(=O)c5ccc(C)cc5)c5ccccc45)n3)cc2)CC1 | > 5000 nM | 128 nM | > 5000 nM | 1560 nM | > 5000 nM | > 5000 nM | – |
| CC(=O)N1CCCN(c2cccc(Nc3nccc(-c4n[nH]c5ccccc45)n3)c2)CC1 | > 5000 nM | 0.6 nM | 727 nM | 18 nM | > 5000 nM | 1 nM | – |
| CC(=O)N1CCN(c2ccc(Nc3nccc(-c4cn(C)c5ccccc45)n3)cc2)CC1 | > 5000 nM | 133 nM | > 5000 nM | 252 nM | > 5000 nM | 149 nM | – |
| CN1CCN(c2cccc(Nc3nccc(-c4c[nH]c5cccnc45)n3)c2)CC1 | > 5000 nM | 20 nM | > 5000 nM | 405 nM | > 5000 nM | 217 nM | – |
| CC(=O)N1CCCN(c2cccc(Nc3nccc(-c4c[nH]c5cccnc45)n3)c2)CC1 | > 5000 nM | 107 nM | > 5000 nM | 688 nM | > 5000 nM | 150 nM | – |
| CC(=O)N1CCN(c2ccc(Nc3nccc(-c4c[nH]c5ncccc45)n3)cc2)CC1 | > 5000 nM | 0.1 nM | 91 nM | < 1 nM | 49 nM | 0.8 nM | – |
| CC(=O)N1CCN(c2ccc(Nc3ncc(C#N)c(-c4cn(C)c5ccccc45)n3)cc2)CC1 | 1620 nM | 7 nM | 1580 nM | 30 nM | 1120 nM | 37 nM | – |
| CC(=O)N1CCN(c2ccc(Nc3nccc(-c4nn(C)c5ccccc45)n3)cc2)CC1 | > 5000 nM | 274 nM | > 5000 nM | 181 nM | > 5000 nM | 883 nM | – |
| CC(=O)N1CCN(c2ccc(Nc3nccc(-c4c[nH]c5cccnc45)n3)cc2)CC1 | > 5000 nM | 4 nM | > 5000 nM | 420 nM | > 5000 nM | 32 nM | – |
| CCc1nc(C(N)=O)c(Nc2ccc(N3CCC(N4CCN(C)CC4)CC3)c(OC)c2)nc1NC1CCOCC1 [GILTERITINIB] | > 5000 nM | – | > 5000 nM | 2 nM | 1480 nM | – | – |
| CC(=O)N1CCCN(c2cccc(Nc3nccc(-c4c[nH]c5ncccc45)n3)c2)CC1 | 29 nM | 0.1 nM | 51 nM | 20 nM | 31 nM | 0.4 nM | – |
| CC(=O)N1CCN(c2ccc(Nc3ncc(C#N)c(-c4n[nH]c5ccccc45)n3)cc2)CC1 | > 5000 nM | 0.2 nM | 1650 nM | 17 nM | > 5000 nM | 21 nM | GI50 (Jurkat): > 10000 nM; Ki [6]: < 0.3 nM; GI50 [7]: 0.4 nM; GI50 (MV4-11 [8]): 17 nM; Ki [9]: < 0.3 nM; Ki [10]: < 0.3 nM; GI50 (K562): 185 nM; GI50 (U-937): > 10000 nM; Ki [11]: < 0.3 nM; Ki [12]: < 0.3 nM; GI50 (NB-4): 126 nM; GI50 (THP-1): 3040 nM; Ki [13]: < 0.3 nM |
